# Screening results: PubChem BioAssay, several laboratories
# NPY1 pot ag = NPY-Y1 receptor potentiators or agonists, primary screen, cell-based; Neuropeptide Y receptor type 1 (Homo sapiens), P25929; NPY-Y1 expressing cells, potentiator/agonist activation; activation, % at 3.6 µM; actives 0.37% (n = 220,000); AID 1304, 2008; in the data active means activation above about 33%, passing the limit was not always enough;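 further: cells stimulated with NPY at EC10 then isoproterenol at EC100; 0% = low agonist plus stimulus and 100% = saturating agonist plus stimulus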
# Target sequence (P25929 whole entry, looked up): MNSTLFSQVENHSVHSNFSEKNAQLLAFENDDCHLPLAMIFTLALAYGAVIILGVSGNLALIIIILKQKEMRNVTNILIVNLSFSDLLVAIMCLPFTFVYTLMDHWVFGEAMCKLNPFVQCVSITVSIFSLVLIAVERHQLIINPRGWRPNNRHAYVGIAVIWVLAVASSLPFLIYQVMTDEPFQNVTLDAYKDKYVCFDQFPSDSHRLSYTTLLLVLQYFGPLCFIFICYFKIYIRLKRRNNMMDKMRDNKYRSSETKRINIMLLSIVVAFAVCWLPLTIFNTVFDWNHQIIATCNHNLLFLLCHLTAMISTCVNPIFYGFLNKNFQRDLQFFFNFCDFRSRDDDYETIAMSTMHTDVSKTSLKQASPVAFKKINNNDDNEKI
# EP2 modulator = EP2 receptor modulators, cAMP readout, primary screen, cell-based, HTRF cAMP, PGE2 stimulation; Prostaglandin E2 receptor EP2 subtype (Homo sapiens), P43116; actives 0.83% (n = 260,000); EP2-expressing cells, cAMP HTRF FRET, PGE2 co-stimulation; induction, % at 25 µM;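 active means compounds whose cAMP rise, as percent of the full-agonist control response, exceeds 60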;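 further: rat C6 glioma line stably carrying human EP2 under a CMV promoter; the protocol text gives 20 µM as final concentration; 100% = response of wells given 1 µM PGE2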
# Target sequence (P43116 whole entry, looked up): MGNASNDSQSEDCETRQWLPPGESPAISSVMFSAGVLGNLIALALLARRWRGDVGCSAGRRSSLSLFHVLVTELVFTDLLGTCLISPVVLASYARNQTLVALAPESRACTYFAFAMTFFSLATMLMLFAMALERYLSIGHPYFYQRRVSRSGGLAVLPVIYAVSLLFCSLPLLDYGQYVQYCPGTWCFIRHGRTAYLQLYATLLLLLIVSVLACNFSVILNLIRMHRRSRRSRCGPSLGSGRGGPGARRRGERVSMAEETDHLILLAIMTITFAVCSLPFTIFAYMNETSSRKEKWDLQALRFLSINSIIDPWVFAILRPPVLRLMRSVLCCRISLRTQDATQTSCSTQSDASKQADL
# NPY Y1 blocker = NPY-Y1 receptor antagonists, primary screen, cell-based. Neuropeptide Y receptor type 1 (Homo sapiens), P25929. inhibition, % at 3.6 µM. HEK293-CNG Y1 cells, membrane potential fluorescence; NPY at EC95, then isoproterenol. AID 1040, 2008. actives 1% (n = 200,000);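 active means inhibition above the campaign mean inhibition of all tested compounds plus 3 SD, cut at about 20% in these data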;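 further: 0% = DMSO wells given NPY plus isoproterenol and 100% = isoproterenol alone without NPY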
#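 Assay system: HEK293 cells with Y1 receptor plus CNG channel | Probe or stimulus: NPY (25 nM), isoproterenol (1 µM), Ro 20-1724 (25 µM) | Timing: Compound incubation 1 h at room temperature, readout 45 min post-stimulation | Measured by: Membrane-potential fluorescent dye readout | Benchmarks: High control isoproterenol alone, low control NPY with isoproterenol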
# NPY2 pot ag = NPY-Y2 potentiators or agonists, primary screen, cell-based. cells expressing NPY-Y2, potentiator/agonist read-out. activation, % at 3.6 µM. AID 1359, 2008. actives 0.45% (n = 220,000). Neuropeptide Y receptor type 2 (Homo sapiens), P49146; in the data active means activation above about 27%;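 further: cells stimulated with NPY near EC25 plus isoproterenol at EC100; 0% = vehicle plus submaximal agonist and 100% = vehicle plus saturating agonist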
# NPY-Y2 antag = NPY-Y2 receptor antagonists, primary screen, cell-based | Neuropeptide Y receptor type 2 (Homo sapiens), P49146 | NPY-Y2 expressing cells, antagonist mode | inhibition, % at 2.7 µM | actives 0.99% (n = 140,000) | AID 793, 2007; in the data active means inhibition above about 17%;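 further: 0% = vehicle with agonist challenge and 100% = reference antagonist with challenge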
# PGE2 EP2 inh = human EP2 receptor antagonists, primary screen, TR-FRET cAMP, C6 glioma cells | Prostaglandin E2 receptor EP2 subtype (Homo sapiens), P43116 | C6 glioma cells expressing human EP2; cells stimulated with saturating PGE2 | inhibition, % at 25 µM | actives 0.52% (n = 260,000) | AID 1422, 2008;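 active means percent inhibition above 40 after rounding to a whole number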;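 further: rat C6 glioma host cells with rolipram phosphodiesterase inhibitor present; the protocol text gives 20 µM as final concentration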
# NPY-Y1 ant conf = NPY-Y1 receptor antagonists, retest of hits, confirmation, HEK293-CNG cells, membrane potential fluorescence, triplicate; shares compounds with NPY Y1 blocker; cAMP; NPY challenge against isoproterenol-raised cAMP; inhibition, % at 3.6 µM; actives 21% (n = 1,200); AID 1254, 2008; in the data active means inhibition above about 20%;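 further: 0% = vehicle with agonist plus stimulus and 100% = stimulus alone without agonist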
# NPY2 antag ctr = NPY-Y2 receptor antagonists, selectivity check, confirmation, counter-screen for NPY-Y1 antagonist project, HEK293-CNG cells, membrane potential fluorescence, triplicate. shares compounds with NPY Y1 blocker. antagonism; cells given NPY, then isoproterenol. inhibition, % at 3.6 µM. actives 28% (n = 1,200); in the data active means inhibition above about 17%;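 further: 0% = DMSO with agonist challenge and 100% = reference antagonist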
# NPY-Y1 pot conf = NPY-Y1 potentiators or agonists, confirmation, cell-based; actives 20% (n = 280); cell-based NPY-Y1 potentiator/agonist assay; shares compounds with NPY1 pot ag; activation, % at 3.6 µM;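 further: cells challenged with NPY at its EC10 plus isoproterenol stimulus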
# NPY-Y2 counter = NPY-Y2 potentiators or agonists, counter-screen for NPY-Y1 potentiator project, cell-based, fluorescence. shares compounds with NPY1 pot ag. activation, % at 3.6 µM. HEK293-CNG cells, membrane-potential fluorescence (FLIPR), 1536-well. actives 20% (n = 280); in the data active means activation above about 33%
# NPY-Y1 agonist = NPY-Y1 direct agonists without NPY, confirmation, counter-screen for NPY-Y1 potentiator project, cell-based, fluorescence. shares compounds with NPY1 pot ag. HEK293 Y1-CNGC, membrane potential fluorescence, agonist mode. activation, % at 3.6 µM. actives 50% (n = 280);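 active means percent activation above the mean of DMSO-only control wells plus 3 SD of those wells, cut at about 18% in these data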;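 further: cells challenged with isoproterenol plus Ro 20-1724 with no NPY in test wells; Y1 agonism lowers isoproterenol-driven cAMP and reduces probe fluorescence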
# NPY-Y2 ag = NPY-Y2 direct agonists without NPY, counter-screen for NPY-Y1 potentiator project, cell-based, fluorescence; activation, % at 3.6 µM; AID 1698, 2009; HEK293 Y2-CNGC, membrane potential fluorescence, agonist mode; shares compounds with NPY1 pot ag; actives 67% (n = 280);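 active means activation above the solvent-only control wells' mean plus 3 SD, cut at about 11% in these data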;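 further: 0% = DMSO with isoproterenol and 100% = 40 nM NPY maximal response; agonism lowers cAMP so well fluorescence drops in active wells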
# CNGC counter = CNGC cAMP sensor activity inhibitors, counter-screen for NPY-Y1 potentiator/agonist project, cell-based, HEK293-CNG parental, membrane potential fluorescence, Y1 set; shares compounds with NPY1 pot ag; isoproterenol cAMP; inhibition, % at 3.6 µM; actives 42% (n = 280);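 active means inhibition above the mean of stimulated solvent-only control wells plus 3 SD, cut at about 22% in these data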;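 further: 0% = isoproterenol-stimulated DMSO wells and 100% = unstimulated DMSO wells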
# NPY-Y2 confirm = NPY-Y2 potentiators or agonists, confirmation, cell-based. activation, % at 3.6 µM. actives 20% (n = 450). AID 1539, 2009. cell-based NPY-Y2 potentiator/agonist assay. shares compounds with NPY2 pot ag; in the data active means activation above about 33%
# NPY-Y1 counter = NPY-Y1 potentiators or agonists, counter-screen for NPY-Y2 potentiator project, cell-based, fluorescence; actives 20% (n = 450); shares compounds with NPY2 pot ag; activation, % at 3.6 µM; Y1 HEK293-CNG cells, membrane potential fluorescence;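 further: cells stimulated with submaximal NPY then isoproterenol with phosphodiesterase inhibitor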
# NPY-Y1 ag 2 = NPY-Y1 direct agonists, selectivity assay for NPY-Y2 potentiator project, cell-based, fluorescence | shares compounds with NPY2 pot ag | HEK293 Y1-CNGC, membrane potential fluorescence, agonism | activation, % at 3.6 µM | actives 37% (n = 450);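 active means activation above the mean of DMSO-only control wells plus 3 SD, cut at about 18% in these data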;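 further: cells stimulated with 1 µM isoproterenol plus the PDE inhibitor Ro 20-1724; 0% = isoproterenol with DMSO and no NPY and 100% = 40 nM NPY; Y1 agonists lower the membrane potential dye signal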
# CNGC inh = CNGC cAMP sensor activity inhibitors, counter-screen for NPY-Y2 potentiator project, cell-based, HEK293-CNG parental, membrane potential fluorescence | inhibition, % at 3.6 µM | isoproterenol cAMP | actives 32% (n = 450) | shares compounds with NPY2 pot ag;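 active means inhibition above the control-well mean plus 3 SD of those wells, cut at about 22% in these data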;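 further: 0% = DMSO with isoproterenol and 100% = DMSO without isoproterenol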
# NPY-Y2 ag 2 = NPY-Y2 direct agonists, counter-screen for NPY-Y2 potentiator project, cell-based, fluorescence. shares compounds with NPY2 pot ag. HEK293 Y2/CNGC cells, membrane potential fluorescence, agonist mode. activation, % at 3.6 µM. actives 56% (n = 450);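 active means activation above the mean of solvent-only control wells plus 3 SD, cut at about 10% in these data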;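 further: cells stimulated by isoproterenol with no NPY added so direct agonism is tested; 0% = DMSO with isoproterenol alone and 100% = NPY at EC100 plus isoproterenol; agonism lowers probe fluorescence through less cAMP and CNG channel opening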
# Numbers without * were called inactive; nt = no result given. Shown are actives, neighbours in structure and some others; about 2.8% of the full set was active somewhere. Unless noted, no stated cut-off is given here; in the data, active means activation above about 45%; inactive means the rest.
SMILES,NPY1 pot ag,EP2 modulator,NPY Y1 blocker,NPY2 pot ag,NPY-Y2 antag,PGE2 EP2 inh,NPY-Y1 ant conf,NPY2 antag ctr,others
COC(=O)c1cc(-c2ccc(O)c(OC)c2)no1,nt,-57,nt,nt,nt,8,nt,nt,
CC(C)(C)NCc1cc(Cl)ccc1OCc1ccccc1F,27,17,24*,31*,nt,3,17,9,NPY-Y2 confirm=-4;NPY-Y1 counter=-38;NPY-Y1 ag 2=-27;CNGC inh=-15;NPY-Y2 ag 2=-13
COc1cc(C(c2nnnn2C(C)(C)C)N2CCN(c3cc(C)ccc3C)CC2)cc(OC)c1OC (configuration not stated),nt,10,nt,nt,nt,6,nt,nt,
CC(NC(=O)Nc1nnc(C(F)(F)F)s1)(C(F)(F)F)C(F)(F)F,4,-12,43*,58*,11,17,27*,7,NPY-Y2 confirm=8;NPY-Y1 counter=-17;NPY-Y1 ag 2=-25;CNGC inh=-8;NPY-Y2 ag 2=-1
O=C(Nc1ccc2c(c1)Cc1ccccc1-2)c1cc2ccccc2o1,-25,nt,4,-7,5,21,nt,nt,
CCc1nn(CC(=O)N2CCOCC2)c(=O)c2cc3ccsc3n12,nt,-29,nt,nt,nt,nt,nt,nt,
CCOC(=O)CNC(c1ccccc1)c1cc(Br)ccc1NC(C)=O (configuration not stated),-39,-21,47*,-17,nt,10,5,7,
Cc1ccc(-n2ncc(C(=O)Nc3cc(Cl)cc(Cl)c3)c2C2CCNCC2)cc1C,21,-61,34*,51*,nt,8,16,11,NPY-Y2 confirm=48*;NPY-Y1 counter=62*;NPY-Y1 ag 2=12;CNGC inh=26*;NPY-Y2 ag 2=31*
Cc1cccc(N2C(=O)SC(Nc3ccc(S(N)(=O)=O)cc3)C2=O)c1 (configuration not stated),nt,-21,nt,nt,nt,22,nt,nt,
O=C1NC2(CCN(C(=O)C3CC(=O)N(c4ccc(F)cc4)C3)CC2)Oc2ccccc21 (configuration not stated),nt,5,nt,nt,nt,8,nt,nt,
CN(C)c1nc(NCc2ccccc2)nc(SCC(=O)Nc2ccccc2)n1,-22,40,7,-24,16,5,nt,nt,
CN1c2ccccc2-c2nc3ccccc3n2C1c1ccccn1 (configuration not stated),-1,13,-1,5,2,18,nt,nt,
CCc1cccc(C)c1NC(=O)Cn1c(NCCO)nc2ccccc21,2,16,8,12,15,5,nt,nt,
O=C(CSCSCC(=O)Nc1ccc2c(c1)OCO2)Nc1ccc2c(c1)OCO2,46*,-2,-2,12,3,4,nt,nt,NPY-Y1 pot conf=4;NPY-Y2 counter=0;NPY-Y1 agonist=5;NPY-Y2 ag=-4;CNGC counter=0
O=C(Nc1cccc(Cl)c1)OCc1cn(-c2ccc(Cl)cc2)nn1,0,-34,20*,3,7,nt,8,12,
c1ccc(-c2csc3ncnc(NCCN4CCOCC4)c23)cc1,1,14,-5,1,3,4,nt,nt,
COc1ccc(-c2nnc(SCc3ccccc3F)o2)cc1,-20,7,22*,-4,6,7,9,11,
CCOC(=O)N1CCN(C(=O)CSCC(=O)Nc2nc(-c3ccc(-c4ccccc4)cc3)cs2)CC1,-44,-37,21*,33*,7,13,14,8,NPY-Y2 confirm=-11;NPY-Y1 counter=-40;NPY-Y1 ag 2=-32;CNGC inh=-11;NPY-Y2 ag 2=-1
CCCCOc1ccc2c(c1)C(=O)c1cc(O)ccc1-2,38*,9,-4,23,nt,7,nt,nt,NPY-Y1 pot conf=49*;NPY-Y2 counter=41*;NPY-Y1 agonist=40*;NPY-Y2 ag=39*;CNGC counter=33*
CCC(C)NS(=O)(=O)c1ccc(S(=O)(=O)n2cnc3ccccc32)cc1 (configuration not stated),nt,-98,nt,nt,nt,6,nt,nt,
